E-selectin induc: E-selectin induction on HUVECs | P16581 | HUVEC E-selectin immunofluorescence imaging; normalized: neutral wells 0, TNF-alpha wells 100 | activation, % at 7.58 µM | actives 0.37% (n = 260,000) | AID 686992;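 active = mean E-selectin-positive cell signal at least 10% of the positive control, reached in at least 60% of replicates, without over 20% cell loss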
Target sequence (P16581 whole entry, looked up): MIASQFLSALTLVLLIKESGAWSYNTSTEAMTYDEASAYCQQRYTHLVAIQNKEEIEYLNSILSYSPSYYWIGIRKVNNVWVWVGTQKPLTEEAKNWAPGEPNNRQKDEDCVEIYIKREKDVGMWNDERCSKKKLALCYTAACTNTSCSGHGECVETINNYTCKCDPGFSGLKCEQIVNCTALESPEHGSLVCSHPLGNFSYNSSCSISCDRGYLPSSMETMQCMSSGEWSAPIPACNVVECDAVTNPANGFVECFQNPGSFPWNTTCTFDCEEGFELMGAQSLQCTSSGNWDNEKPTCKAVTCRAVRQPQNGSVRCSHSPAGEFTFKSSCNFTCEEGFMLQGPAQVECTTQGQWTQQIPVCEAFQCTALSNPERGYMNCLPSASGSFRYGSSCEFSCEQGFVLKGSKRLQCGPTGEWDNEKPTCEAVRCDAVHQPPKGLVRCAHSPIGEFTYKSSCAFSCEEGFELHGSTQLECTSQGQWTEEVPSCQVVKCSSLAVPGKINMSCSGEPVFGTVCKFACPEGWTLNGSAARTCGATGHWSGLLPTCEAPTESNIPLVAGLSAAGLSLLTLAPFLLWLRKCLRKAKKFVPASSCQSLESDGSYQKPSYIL
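Test system – human umbilical vein endothelial cells (HUVEC), E-selectin induction · Input – 3,000 HUVEC seeded per well · Buffer or medium – EGM-2, gelatin · Compound dosing – single-point compound dose · Detection – immunofluorescence imaging · Measure – percent E-selectin-positive cells · Controls – TNF-alpha high, DMSO low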
PglD DTNB: inhibitors of Campylobacter jejuni PglD acetyltransferase; AID 602405; actives 0.098% (n = 360,000); purified PglD enzyme, DTNB colorimetric CoA detection; inhibition, % at 12.5 µM; in the data active = inhibition above about 16%, passing the limit was not always enough
FGF22 binding-1: binders of recombinant human FGF22 by thermal shift; actives 1.5% (n = 340,000); activity (Tm shift, normalised), % at 9.99 µM; SYPRO orange fluorescence; percent of sucrose octasulfate shift, DMSO zero;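 active = mean Tm shift, scaled 0 neutral to 100 positive control, at about 1.3% or above, every replicate too, limit read from the data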
Statin myotox sup: protects C2C12 myotubes from simvastatin toxicity | ATP luminescence, 48 h; scaled: DMSO 0, geranylgeraniol control 100 | rescue of ATP level, % at 7.49 µM | actives 0.78% (n = 330,000);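 active = mean ATP rescue above about 67%, or every replicate alone reaching that limit, limit read from the data, passing the limit was not always enough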;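 note: myotubes were challenged with 10 µM simvastatin during compound exposure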
XiGFP reactiv: activators of X-chromosome reactivation in mouse fibroblasts | XiGFP mouse fibroblasts, % GFP-positive cells imaging, 3 d; cells co-treated with 5-aza-dC sensitizer; scaled so ellipticine positive control = 100% | activation, % at 7.58 µM | actives 0.055% (n = 360,000);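 active = mean normalized replicate activation at least 10% and every replicate at or above 10%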
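Material: SV40-immortalized XiGFP fibroblast cells, line 68-5-11 | Buffer or medium: DMEM containing 5-aza-dC | Dosing: One concentration, pinned | Times: 3 d treatment, 15 min room-temperature fixation | Controls: Ellipticine 6 µM positive control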
DENV2 CPE rescue: inhibitors of DENV2 cytopathic effect; CPE inhibition, % at 9.99 µM; actives 1.7% (n = 350,000); DENV2-infected cells, cytopathic effect rescue, plate reader; in the data active = CPE inhibition above about 20%, passing the limit was not always enough; tested in BHK-21 cells
FGF22 binding-2: binders of human FGF22 by thermal shift; shares compounds with FGF22 binding-1; recombinant FGF22 thermal shift, SYPRO orange fluorescence; thermal shift activity, °C (ΔTm) at 38 µM; actives 2% (n = 1,000);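 active = fitted rise in melting shift crosses a set limit at or below the top valid dose tested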
FGF22 TSA: binders of human FGF22 by thermal shift | shares compounds with FGF22 binding-1 | Thermal shift assay, SYPRO orange, melting temperature shift | Tm shift (activity), % at 38 µM | 50 tested, under 10 active | AID 743017;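 active = compounds whose fitted dose curve of melting temperature shift rises past a set threshold within the tested doses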
SYPRO no-protein: compound-only SYPRO artifact for FGF22 binders; AC50, µM (titrated, usually from 38 µM); actives 2% (n = 1,000); AID 743019; shares compounds with FGF22 binding-1; compound-only SYPRO orange thermal shift counter-screen, no protein;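 active = rising signal whose fitted curve reaches the 0.54 level within the top valid dose, showing a melting point, actives reach about 13 µM in these data; inactive = the rest, including activity in the opposite direction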; note: value is where the raw curve crosses a fixed level and not half-maximal
Hits are given with their value. Hits are enriched below; roughly 3.3% of the tested compounds scored in any of these assays.

How did O=[N+]([O-])c1ccc(CSc2nnc(Cc3ccccc3)o2)cc1 do in these assays?
E-selectin induc: inactive; FGF22 binding-1: 1.4; XiGFP reactiv: inactive; DENV2 CPE rescue: inactive; FGF22 binding-2: inactive; SYPRO no-protein: inactive

How did C[C@@H]1CN([C@H](C)CO)C(=O)c2cc(NS(C)(=O)=O)ccc2O[C@@H](C)CCCCO[C@H]1CN(C)Cc1ccncc1 do in these assays?
E-selectin induc: inactive; PglD DTNB: inactive; FGF22 binding-1: 1.7; Statin myotox sup: inactive; XiGFP reactiv: inactive; DENV2 CPE rescue: inactive; FGF22 binding-2: inactive; SYPRO no-protein: inactive

How did CCC(=O)N1CCC2(CC1)CN(C(=O)NC1CCCC1)[C@@H](CO)c1c2c2ccc(OC)cc2n1C do in these assays?
E-selectin induc: inactive; FGF22 binding-1: inactive; XiGFP reactiv: inactive; DENV2 CPE rescue: inactive

What do the screens show for `O=C(C[C@H]1C[C@@H]2c3cc(NC(=O)NC4CCCC4)ccc3O[C@@H]2[C@H](CO)O1)NC1CCCC1`?
E-selectin induc: inactive; PglD DTNB: inactive; FGF22 binding-1: 1.4; Statin myotox sup: inactive; XiGFP reactiv: inactive; DENV2 CPE rescue: inactive; FGF22 binding-2: inactive; SYPRO no-protein: inactive

What do the screens show for `O=S1(=O)N=C(N(Cc2cccs2)c2ccc(O)cc2)c2ccccc21`?
FGF22 binding-1: 1.4; XiGFP reactiv: inactive; DENV2 CPE rescue: inactive; FGF22 TSA: inactive; SYPRO no-protein: inactive

How did CC(=O)N(C[C@H]1N[C@H](CO)[C@@H]1c1ccccc1)C(C)C do in these assays?
E-selectin induc: inactive; PglD DTNB: inactive; FGF22 binding-1: inactive; Statin myotox sup: inactive; XiGFP reactiv: inactive; DENV2 CPE rescue: inactive

Results for Cc1noc(C)c1NC(=O)N(C)C[C@@H]1OCCCC[C@H](C)Oc2ccc(NS(=O)(=O)c3ccc(Cl)cc3)cc2C(=O)N([C@@H](C)CO)C[C@H]1C ?
PglD DTNB: inactive; XiGFP reactiv: inactive; DENV2 CPE rescue: inactive

What do the screens show for `COc1ccc2c3c([nH]c2c1)[C@H](CO)N(C(=O)Nc1ccc(F)cc1)CC31CCN(S(=O)(=O)c2cccs2)CC1`?
E-selectin induc: inactive; FGF22 binding-1: 16.2; XiGFP reactiv: inactive; DENV2 CPE rescue: inactive; FGF22 binding-2: inactive; SYPRO no-protein: inactive

Results for Cc1ccc(NC(=O)C2CCN(S(=O)(=O)c3cnc[nH]3)CC2)cc1C ?
PglD DTNB: inactive

What do the screens show for `COc1cc(-c2nc(C)c(C(C)=O)n2O)ccc1OCC(=O)Nc1ccc(Cl)cc1`?
E-selectin induc: inactive; FGF22 binding-1: 2.5; XiGFP reactiv: inactive; DENV2 CPE rescue: inconclusive; FGF22 binding-2: inactive; SYPRO no-protein: inactive

How did COc1ccc(CNC(=O)CN(c2cc(C)cc(C)c2)S(=O)(=O)c2c(C)noc2C)cc1 do in these assays?
PglD DTNB: inactive; FGF22 binding-1: inactive; Statin myotox sup: inactive; XiGFP reactiv: inactive; DENV2 CPE rescue: inconclusive

How did COc1cccc(NC(=O)N[C@@H]2CC[C@@H](CC(=O)Nc3ccccc3)O[C@H]2CO)c1 do in these assays?
E-selectin induc: inactive; PglD DTNB: inactive; FGF22 binding-1: 22.4; Statin myotox sup: inactive; XiGFP reactiv: inactive; DENV2 CPE rescue: inactive; FGF22 binding-2: inactive; SYPRO no-protein: inactive

What do the screens show for `CCCCn1cnc2c(SCc3cccc(F)c3)nc(N)nc21`?
E-selectin induc: inactive; PglD DTNB: inactive; FGF22 binding-1: 23; Statin myotox sup: inactive; XiGFP reactiv: inactive; DENV2 CPE rescue: inactive; FGF22 binding-2: inactive; SYPRO no-protein: inactive

What do the screens show for `Cc1nc2ccc(C(=O)N/N=C/c3ccccc3O)cc2[nH]1`?
E-selectin induc: inactive; PglD DTNB: inactive; FGF22 binding-1: 1.5; Statin myotox sup: inactive; XiGFP reactiv: inactive; DENV2 CPE rescue: inactive; FGF22 binding-2: inactive; SYPRO no-protein: inactive

Results for C[C@H](CO)N1C[C@H](C)[C@@H](CN(C)C(=O)Cc2ccccc2)OCCCC[C@H](C)Oc2ccc(NC(=O)Nc3ccc(F)cc3)cc2C1=O ?
E-selectin induc: inactive; PglD DTNB: inactive; FGF22 binding-1: inactive; XiGFP reactiv: inactive; DENV2 CPE rescue: inactive

Results for O=Cc1cc(N=Nc2cccc(C(=O)O)c2)ccc1O ?
FGF22 binding-1: 2.0; XiGFP reactiv: inactive; DENV2 CPE rescue: inconclusive; FGF22 binding-2: inactive; SYPRO no-protein: inactive

How did O=C(C1CC1)N1C[C@H]2[C@@H](c3ccccc31)[C@@H](CO)N2C(=O)c1ccccn1 do in these assays?
E-selectin induc: inactive; PglD DTNB: inactive; FGF22 binding-1: inactive; Statin myotox sup: inactive; XiGFP reactiv: inactive; DENV2 CPE rescue: inactive

Results for CCCC#Cc1cnc2c(c1)C(=O)N([C@H](C)CO)C[C@H](C)[C@H](CN(C)Cc1ccc(C(=O)O)cc1)O2 ?
E-selectin induc: inactive; PglD DTNB: inactive; FGF22 binding-1: inactive; Statin myotox sup: inactive; XiGFP reactiv: inactive; DENV2 CPE rescue: inactive

What do the screens show for `CC(C)c1ccc(NC(=O)Nc2nnc([C@H]3C[C@H](O)[C@@H](CO)O3)s2)cc1`?
E-selectin induc: inactive; PglD DTNB: inactive; FGF22 binding-1: 26; Statin myotox sup: inactive; XiGFP reactiv: inactive; DENV2 CPE rescue: inactive; FGF22 binding-2: inactive; SYPRO no-protein: inactive

How did C[C@@H]1CN([C@@H](C)CO)C(=O)Cc2cc(NS(=O)(=O)c3ccc(Cl)cc3)ccc2O[C@@H]1CN(C)C(=O)Nc1cccc2ccccc12 do in these assays?
E-selectin induc: inactive; PglD DTNB: inactive; FGF22 binding-1: inactive; Statin myotox sup: inactive; XiGFP reactiv: inactive; DENV2 CPE rescue: inactive

Results for CC1Cc2cc(S(=O)(=O)NCCC(=O)NCc3ccc(F)cc3)ccc2N1C(=O)C1CC1 (configuration not stated) ?
E-selectin induc: inactive; FGF22 binding-1: inactive; Statin myotox sup: inactive; XiGFP reactiv: inactive; DENV2 CPE rescue: inactive

Results for O=C(COc1ccc2ccc(=O)oc2c1)NC1CCS(=O)(=O)C1 (configuration not stated) ?
E-selectin induc: inactive; PglD DTNB: inactive; FGF22 binding-1: inactive; Statin myotox sup: inactive; XiGFP reactiv: inactive; DENV2 CPE rescue: inactive

Screens (PubChem)
